# The source made the active and inactive calls.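 How the source made its calls, unless noted: active means viability at or under a set limit in both replicates, limit being median viability minus 3 SD (cut at about 48% in these data, passing the limit was not always enough); inconclusive means at or under the limit in just one replicate; inactive means at or above the limit in both replicates.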
# Experiments:
# [1] = HUVEC growth inhibition – cell-based, human, primary screen (AID 575;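 active means viability at or below 30% in both replicate assays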;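 further: 100% = median of untreated cell wells with 0.1% DMSO on each plate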); settings: HUVEC proliferation, CellTiter-Glo luminescence, 72 h; at 10 µM; stronger effect = lower value
# In short: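 Test system: primary human umbilical vein endothelial cells; medium: endothelial basal medium with 2% FBS plus growth supplements; dosing: 10 µM compound only; times: 72 h treatment at 37 °C; signal: CTG luminescence; read-out: % viability relative to median vehicle-well signal on each plate; control set: vehicle and MePR control wells; plate: 384-well, collagen-coated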
# [2] = growth inhibitors of H69AR lung tumor, primary screen, human, duplicate replicates (AID 580); settings: H69AR lung tumor cells viability, ATP luminescence, 72 h; at 10 µM; stronger effect = lower value;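 further: 100% = mean luminescence of untreated wells and 0% = no signal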
# [3] = reversal of MRP1-mediated doxorubicin resistance, pilot screen, H69AR cells, doxorubicin co-treatment (AID 601;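 active means viability loss from added drug above about 55%, and viability with drug at most 40%, in both replicates, limit read from the data, passing the limit was not always enough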); settings: CellTiter-Glo, 72 h, at 10 µM; for differential viability (reversal): stronger effect = higher value
# [4] = 384-well plate pilot, post-Golgi transport modulator project, inhibition of yeast transport mutant growth (AID 636; in the data active means inhibition above about 31%); settings: absorbance 615 nm, about 18 h, stronger effect = higher value
# [5] = growth suppression of yeast trafficking mutant, preliminary HTS, modulators of trafficking downstream of Golgi apparatus project, 1536-format plate, OD 615 nm (AID 637; in the data active means inhibition above about 30%); settings: yeast transport mutant growth, absorbance 615 nm, 18 h; stronger effect = higher value
# [6] = H69AR cells + 2 uM doxorubicin, measured here: viability with 2 uM doxorubicin, stronger effect = lower value
# [7] = H69AR cells, compound alone cytotoxicity
Structure (SMILES),viability [1],viability [2],differential viability (reversal) ([3]; H69AR cells + 2 uM doxorubicin),"viability [3, 6] [%]","viability [3, 7] [%]",inhibition [4],inhibition [5]
COc1cccc2cc(C(=O)n3ccc(C)n3)c(=O)oc12,111% (inactive),93.4% (inactive),2.8% (inactive),90.6,93.4,-3.29% (inactive),7.14% (inactive)
Nc1nc(CN2CCOCC2)cs1,101% (inactive),100% (inactive),3.83% (inactive),96.1,100,-1.69% (inactive),0.95% (inactive)
CCOC(=O)c1sc(NC(=O)CSc2nc3c(cc2C#N)CCC3)c(C#N)c1C,74.7% (inactive),91.1% (inactive),-8.41% (inactive),99.5,91.1,-5% (inactive),-0.32% (inactive)
COc1cccc(-n2c(SCC(=O)OC(C)C)nnc2-c2cccnc2)c1,88.3% (inactive),97.4% (inactive),4.17% (inactive),93.2,97.4,-1.32% (inactive),-3.02% (inactive)
Cc1cc(C)cc(Nc2ncc3c(n2)CC(c2ccco2)CC3=O)c1 (stereo not drawn),86.1% (inactive),88.3% (inactive),1% (inactive),87.3,88.3,-6.67% (inactive),3.17% (inactive)
CN1CCN(c2nc(-c3ccncc3)nc3ccccc23)CC1,78.3% (inactive),78.3% (inactive),49.5% (inactive),28.8,78.3,-5.47% (inactive),1.75% (inactive)
O=C(O)C1C2CCC(C2)C1C(=O)NCCCn1ccnc1 (stereo not drawn),112% (inactive),90.6% (inactive),6.16% (inactive),84.4,90.6,-7.24% (inactive),-0.79% (inactive)
CCOC(=O)c1cc2oc(C)cc2n1CC(=O)OC1CCCCC1,90.9% (inactive),87.3% (inactive),0.485% (inactive),86.8,87.3,-2.73% (inactive),5.24% (inactive)
Cc1cc(NCCCn2ccnc2)n2c(nc3ccccc32)c1C#N,94% (inactive),100% (inactive),7.14% (inactive),93.3,100,4.29% (inactive),6.51% (inactive)
CN(C)S(=O)(=O)Nc1ccccc1C(N)=O,90.8% (inactive),98.4% (inactive),13.8% (inactive),84.6,98.4,-6% (inactive),0.63% (inactive)
Cc1nc2cc(NC(=O)N3CC4(C)CC3CC(C)(C)C4)ccc2n1C (stereo not drawn),100% (inactive),89.7% (inactive),7.53% (inactive),82.2,89.7,-6.71% (inactive),-8.1% (inactive)
O=C1CC(Sc2nnc(-c3ccccc3)o2)C(=O)N1c1ccccc1 (stereo not drawn),96.3% (inactive),2.27% (active),-6.77% (inactive),9.04,2.27,-6.13% (inactive),-1.11% (inactive)
Cc1cc2c(c(=O)n1CCN(C)C)C(c1ccncc1)C(C#N)=C(N)O2 (stereo not drawn),103% (inactive),103% (inactive),0.98% (inactive),102,103,-2.37% (inactive),-6.51% (inactive)
CCOC(=O)N1CCN(C(=O)Nc2ccc(Cl)cc2)CC1,97.7% (inactive),98.3% (inactive),14.8% (inactive),83.4,98.3,-3.55% (inactive),4.6% (inactive)
CS(=O)(=O)N(CC(=O)N1CCCCCC1)c1ccccc1,95.2% (inactive),98.2% (inactive),8.29% (inactive),90,98.2,-5.79% (inactive),1.9% (inactive)
CCCCNC(=O)OC(C)CNC(=O)Oc1cccc(C)c1 (stereo not drawn),75.7% (inactive),93.8% (inactive),1.64% (inactive),92.2,93.8,-4.08% (inactive),3.49% (inactive)
CCOC(=O)Cc1nnc(NC(=O)c2ncn[nH]2)s1,95.4% (inactive),98.8% (inactive),-2.02% (inactive),101,98.8,-2.93% (inactive),-1.27% (inactive)
Cc1onc(-c2c(Cl)cccc2Cl)c1C(=O)NCCCN1CCOCC1,108% (inactive),100% (inactive),-1.13% (inactive),101,100,-2.5% (inactive),-2.22% (inactive)
COc1cccc(-c2noc(CCC(=O)NC3CCCCC3)n2)c1,91.5% (inactive),97.6% (inactive),0.295% (inactive),97.3,97.6,-2.63% (inactive),-5.4% (inactive)

Structure (SMILES),viability [1],viability [2],differential viability (reversal) ([3]; H69AR cells + 2 uM doxorubicin),"viability [3, 6] [%]","viability [3, 7] [%]",inhibition [4],inhibition [5]
COc1ccc(N2C(=O)CC(N3CCN(S(=O)(=O)c4c(F)cccc4F)CC3)C2=O)cc1OC (stereo not drawn),107% (inactive),103% (inactive),8.42% (inactive),94.3,103,-2.34% (inactive),-6.35% (inactive)
O=C1CC(C(=O)Nc2ccccc2)C2(CCCC2)O1 (stereo not drawn),98.4% (inactive),93.9% (inactive),3.1% (inactive),90.8,93.9,-2.6% (inactive),-2.38% (inactive)
CON(C)c1nc(Oc2ccc(=O)[nH]n2)nc(N(C)C)n1,87.6% (inactive),97.9% (inactive),11.8% (inactive),86.2,97.9,-4.4% (inactive),4.44% (inactive)
O=C(CN1C(=O)COc2ccccc21)NCCCN1CCc2ccccc2C1,83.2% (inactive),94.8% (inactive),11.6% (inactive),83.2,94.8,-1.69% (inactive),9.05% (inactive)
O=C(NC1CCCCC1)C(c1ccc(Cl)cc1)N(C(=O)c1cnccn1)c1ccc2c(c1)OCO2 (stereo not drawn),80.4% (inactive),80.2% (inactive),4.39% (inactive),75.8,80.2,-5.47% (inactive),-5.71% (inactive)
COc1ccccc1CNC(=O)C1CCN(S(=O)(=O)N2CCCCC2)CC1,83.4% (inactive),81.7% (inactive),1.51% (inactive),80.2,81.7,-1.97% (inactive),3.81% (inactive)
CC1CCN(C(=O)CSc2nnc(-c3cccnc3)n2C2CCCCC2)CC1,112% (inactive),97.5% (inactive),-3.36% (inactive),101,97.5,-2.76% (inactive),0.16% (inactive)
COc1ccccc1NS(=O)(=O)c1ccc(NC(=O)c2nc3ncccn3n2)cc1,94.7% (inactive),96.3% (inactive),11.2% (inactive),85.1,96.3,-1.17% (inactive),7.3% (inactive)
O=S(=O)(c1ccccc1)N1CCN(C2CCCCCCC2)CC1,100% (inactive),87.5% (inactive),-6.82% (inactive),94.3,87.5,-1.45% (inactive),1.9% (inactive)
CCOC(=O)c1c(COC(=O)c2ccco2)nc2ccccc2[n+]1[O-],90.3% (inactive),87.2% (inactive),2.55% (inactive),84.6,87.2,-5.73% (inactive),3.97% (inactive)
Cc1ccc(NCc2nnc(SCC(=O)NCc3ccco3)n2CC2CCCO2)cc1Cl (stereo not drawn),85.6% (inactive),88.5% (inactive),-7.28% (inactive),95.8,88.5,5% (inactive),-3.17% (inactive)
Cc1cc(N2C(=O)C(O)=C(C(=O)c3ccc(C)o3)C2c2cccs2)no1 (stereo not drawn),64.2% (inactive),79.9% (inactive),-4.59% (inactive),84.5,79.9,-2.13% (inactive),-6.03% (inactive)
S=c1nc(C2CC2)[nH]c2ccccc12,78.3% (inactive),94% (inactive),5.99% (inactive),88,94,-0.92% (inactive),0.63% (inactive)
COC(=O)CN1C(=O)C2(C(C#N)=C(N)Oc3c2c(C)nn3-c2ccccc2)c2ccccc21 (stereo not drawn),69.8% (inactive),67.8% (inactive),-5.54% (inactive),73.3,67.8,-6.32% (inactive),-1.43% (inactive)
Cc1ccccc1CN1CCN(C(=O)c2cccc(F)c2)CC1,94.7% (inactive),101% (inactive),4.51% (inactive),96.9,101,-1.87% (inactive),-0.16% (inactive)
Cc1cccc2cc(CN(Cc3nnnn3Cc3ccco3)C3CCCC3)c3nnnn3c12,86.8% (inactive),85.6% (inactive),,,,68.2% (active),4.44% (inactive)
CN(C)S(=O)(=O)N1CCN(S(=O)(=O)c2ccc(F)cc2)CC1,90.7% (inactive),101% (inactive),4.42% (inactive),96.1,101,2.8% (inactive),-2.22% (inactive)
O=C(NCCc1ccccc1)c1cc(-c2ccco2)on1,81.3% (inactive),88.6% (inactive),,,,-4.08% (inactive),7.94% (inactive)
